Data from ChEMBL document CHEMBL5257122, “Structure-Activity relationships of replacements for the triazolopyridazine of Anti-Cryptosporidium lead SLU-2633” (Bioorg Med Chem, 2023).

What was measured:
Cryptosporidium parvum [1] = assay: Antiparasitic activity against Cryptosporidium parvum infected in human HCT-8 cells assessed as parasitic growth inhibition measured for 48 hrs by fluorescence microscopic analysis; assay type: functional, organism-based; settings: HCT-8, 48 h
In short: (§1)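 C. parvum Iowa isolate oocysts excysted (10 mM HCl, 10 min, 37 °C; then 2 mM sodium taurocholate in PBS, 10 min, 16 °C) and used to infect near-confluent HCT-8 monolayers. Compound added after 3 h, then 45 h more at 37 °C, 5% CO₂. Fixed, stained with fluorescein-Vicia villosa lectin (vacuoles) and Hoechst (nuclei), imaged and counted automatically. 9-point dose-response, ≥2 experiments, n=8 per dose.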

[2] = Lipophilicity, logP of the compound; assay type: physicochemical; settings: octanol/water
In short: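 LogP calculated in silico (CDD Vault, method of Gedeck et al.) as an estimate of lipophilicity.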

Cryptosporidium parvum [3] = assay: Antiparasitic activity against Cryptosporidium parvum assessed as reduction in parasitic growth; assay type: functional, organism-based; in short: as §1
[4] = Dissociation constant, pKa of compound; assay type: physicochemical
In short: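 Basic pKa calculated in silico (CDD Vault, method of Lu et al.), not measured.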

[5] = molecular target: T1, Voltage-gated inwardly rectifying potassium channel KCNH2 (Homo sapiens, UniProt Q12809); assay: Displacement of [3H]-dofetilide from human ERG at 10 uM relative to control; assay type: toxicity
T1 sequence (Q12809 whole entry): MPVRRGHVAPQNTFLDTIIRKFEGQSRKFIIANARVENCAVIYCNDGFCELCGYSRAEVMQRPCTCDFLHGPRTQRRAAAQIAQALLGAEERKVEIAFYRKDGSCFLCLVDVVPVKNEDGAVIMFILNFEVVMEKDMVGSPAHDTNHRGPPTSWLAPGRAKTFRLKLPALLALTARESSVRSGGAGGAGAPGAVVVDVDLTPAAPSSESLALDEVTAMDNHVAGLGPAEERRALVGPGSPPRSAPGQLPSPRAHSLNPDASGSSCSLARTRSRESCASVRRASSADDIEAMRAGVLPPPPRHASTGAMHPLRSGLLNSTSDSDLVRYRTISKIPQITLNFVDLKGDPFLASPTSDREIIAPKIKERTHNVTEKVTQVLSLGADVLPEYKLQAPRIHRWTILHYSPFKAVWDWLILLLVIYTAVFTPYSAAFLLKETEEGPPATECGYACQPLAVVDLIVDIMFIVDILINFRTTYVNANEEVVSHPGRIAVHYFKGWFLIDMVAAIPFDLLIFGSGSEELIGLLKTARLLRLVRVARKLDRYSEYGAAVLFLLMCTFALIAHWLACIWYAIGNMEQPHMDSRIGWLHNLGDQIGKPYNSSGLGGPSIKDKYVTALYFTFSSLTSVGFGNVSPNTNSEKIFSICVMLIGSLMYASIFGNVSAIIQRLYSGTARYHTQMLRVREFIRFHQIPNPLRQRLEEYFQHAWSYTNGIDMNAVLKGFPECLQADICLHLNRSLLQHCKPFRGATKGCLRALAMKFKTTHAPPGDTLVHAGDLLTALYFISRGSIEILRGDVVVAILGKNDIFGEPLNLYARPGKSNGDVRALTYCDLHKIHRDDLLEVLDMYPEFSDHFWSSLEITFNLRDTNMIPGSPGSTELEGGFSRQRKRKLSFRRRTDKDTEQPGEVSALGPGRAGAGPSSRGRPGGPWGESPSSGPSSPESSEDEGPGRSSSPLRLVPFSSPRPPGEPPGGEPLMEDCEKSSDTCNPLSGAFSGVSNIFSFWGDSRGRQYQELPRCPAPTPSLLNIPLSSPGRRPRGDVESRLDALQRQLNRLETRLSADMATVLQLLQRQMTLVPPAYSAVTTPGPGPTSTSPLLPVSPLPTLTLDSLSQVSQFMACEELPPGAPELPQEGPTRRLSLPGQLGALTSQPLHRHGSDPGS
In short: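 Radioligand binding against human hERG potassium channel: % inhibition of [³H]-dofetilide binding by test compound at 10 μM.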

HCT-8 = assay: Cytotoxicity against human HCT-8 cells assessed as reduction in cell growth; assay type: functional
[6] = molecular target: T1, Voltage-gated inwardly rectifying potassium channel KCNH2; assay: Inhibition of hERG in CHO cells at 1 uM by automated patch clamp method relative to control; assay type: toxicity, cell-based
In short: (§2)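 hERG expressed in CHO cells, automated patch-clamp electrophysiology. Tail current inhibition measured at 1, 10 and 30 μM, each in duplicate, and reported as the average % inhibition.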

[7] = molecular target: T1, Voltage-gated inwardly rectifying potassium channel KCNH2; assay: Inhibition of hERG in CHO cells at 10 uM by automated patch clamp method relative to control; assay type: toxicity, cell-based; in short: as §2
[8] = molecular target: T1, Voltage-gated inwardly rectifying potassium channel KCNH2; assay: Inhibition of hERG in CHO cells at 30 uM by automated patch clamp method relative to control; assay type: toxicity, cell-based; in short: as §2

Structure (SMILES)	EC50 (Cryptosporidium parvum [1]) [µM]	further results
Cc1cccc(N2CCN(C(=O)Cc3ccc(Cl)c(Cl)c3)CC2)n1	36	
O=C(Nc1ccc(Cl)c(Cl)c1)N1CCN(C2=Nn3cnnc3CC2)CC1	13	logP [2]: 2.3
O=C(Cc1ccc(Cl)c(Cl)c1)N1CCN(c2ccc3nnc(-c4ccncc4)n3n2)CC1	> 50	
O=C(Nc1ccc(Cl)c(Cl)c1)N1CCN(c2cn3ccnc3cn2)CC1	> 25	
O=C(Nc1ccc(Cl)c(Cl)c1)N1CCN(c2ncc(C(F)(F)F)cn2)CC1	> 25	
O=C(Cc1ccc(Cl)c(Cl)c1)N1CCN(c2ccc3nnc(Cl)n3n2)CC1	29	
O=C(Cc1ccc(Cl)c(Cl)c1)N1CCN(c2ccn3nccc3n2)CC1	47	
O=C(Nc1nc2nc(N3CCN(C(=O)Cc4ccc(Cl)c(Cl)c4)CC3)ccc2s1)c1ccncc1	7.3	
O=C(Cc1ccc(Cl)c(Cl)c1)N1CCN(c2ncc([N+](=O)[O-])s2)CC1	20	
O=C(Nc1nc2cc(N3CCN(C(=O)Cc4ccc(Cl)c(Cl)c4)CC3)ccc2s1)c1ccccc1	93	
CC(=O)Oc1ccccc1C(=O)Nc1ncc([N+](=O)[O-])s1 [NITAZOXANIDE]	3.7	
Cn1ncc2nc(N3CCN(C(=O)Cc4ccc(Cl)c(Cl)c4)CC3)ccc21	> 50	
O=C(Nc1ccc(Cl)c(Cl)c1)N1CCN(c2ccc3nnc(Cl)n3n2)CC1	12	
CC(C)(C)OC(=O)N1CCN(C(=O)Cc2ccc(Cl)c(Cl)c2)CC1	> 50	
O=C(Cc1ccc(Cl)c(Cl)c1)N1CCN(c2nc3ccccc3s2)CC1	36	
CCOC(=O)c1cn2nc(N3CCN(C(=O)Cc4ccc(Cl)c(Cl)c4)CC3)ccc2n1	58	
O=C(Nc1ccc(Cl)c(Cl)c1)N1CCN(c2ccccc2)CC1	20	
COc1ccc(N2CCN(C(=O)Cc3ccc(Cl)c(Cl)c3)CC2)nn1	57	
O=C(Cc1ccc(Cl)c(Cl)c1)N1CCN(c2ccccn2)CC1	> 50	
O=C(Cc1ccc(Cl)c(Cl)c1)N1CCN(c2ccc3nnc(Cc4ccccc4)n3n2)CC1	16	
O=C(Nc1ccc(Cl)cc1)N1CCN(c2ccc3nncn3n2)CC1		EC50 (Cryptosporidium parvum [3]): 2.1 µM
O=C(Cc1ccc(Cl)c(Cl)c1)N1CCN(c2ccc(C(F)(F)F)nn2)CC1	49	
O=C(O)c1cn2nc(N3CCN(C(=O)Cc4ccc(Cl)c(Cl)c4)CC3)ccc2n1	> 50	

Structure (SMILES)	EC50 (Cryptosporidium parvum [1]) [µM]	further results
O=C(Cc1ccc(Cl)c(Cl)c1)N1CCN(c2ccc3cn[nH]c3c2)CC1	26	
O=C(Cc1ccc(Cl)c(Cl)c1)N1CCN(c2ccc3nn(Cc4ccccc4)cc3n2)CC1	7.8	pKa [4]: 6.2; Activity [5]: 80%
O=C(Cc1ccc(Cl)c(Cl)c1)N1CCN(c2ccc3nnc(-c4ccccc4)n3n2)CC1	15	
Nc1cn2nc(N3CCN(C(=O)Cc4ccc(Cl)c(Cl)c4)CC3)ccc2n1	> 50	
Cc1nccc(N2CCN(C(=O)Cc3ccc(Cl)c(Cl)c3)CC2)n1	> 50	
Cc1cc2nncn2nc1N1CCN(C(=O)Cc2ccc(Cl)c(Cl)c2)CC1	23	
O=C(Cc1ccc(Cl)c(Cl)c1)N1CCN(c2ccc3nnc(-c4ccnc(C(F)(F)F)c4)n3n2)CC1	6.1	pKa [4]: 6; Activity [5]: 95%
CN(C)C(=O)c1cn2nc(N3CCN(C(=O)Cc4ccc(Cl)c(Cl)c4)CC3)ccc2n1	38	
O=C(Cc1ccc(Cl)c(Cl)c1)N1CCN(c2ccc3nnc(C(F)(F)F)n3n2)CC1	29	
Nc1nc2nc(N3CCN(C(=O)Cc4ccc(Cl)c(Cl)c4)CC3)ccc2s1	3.2	pKa [4]: 5.9; Activity [5]: 34%
O=C(Cc1ccc(Cl)c(Cl)c1)N1CCN(c2ccc3nnc(N4CCOCC4)n3n2)CC1	48	
O=C(Nc1ccc(Cl)c(Cl)c1)N1CCN(c2ccc3nncn3n2)CC1		pKa [4]: 5.9; logP [2]: 4
O=C(Cc1ccc(Cl)c(Cl)c1)N1CCN(c2ccc3[nH]ncc3n2)CC1	28	
CCCCOC(=O)c1cn2nc(N3CCN(C(=O)Cc4ccc(Cl)c(Cl)c4)CC3)ccc2n1	23	
O=C(Cc1ccc(Cl)c(Cl)c1)N1CCN(c2ccc3[nH]c(=O)sc3c2)CC1	> 50	
O=C(Cc1ccc(Cl)c(Cl)c1)N1CCN(c2ccc3nncn3n2)CC1		CC50 (HCT-8): > 100 µM; pKa [4]: 5.9; logP [2]: 3
O=C(Cc1ccc(Cl)c(Cl)c1)N1CCN(c2ccc3nccn3n2)CC1	63	
O=C(Cc1ccc(Cl)c(Cl)c1)N1CCN(C2=Nn3cnnc3CC2)CC1	1.2	pKa [4]: 4.4; logP [2]: 1.8; Activity [5]: 15%; inhibition (INH) [6]: 8.7%; inhibition (INH) [7]: 34%; inhibition (INH) [8]: 61%
Cc1nc2nc(N3CCN(C(=O)Cc4ccc(Cl)c(Cl)c4)CC3)ccc2s1	18	
O=C(Cc1ccc(Cl)c(Cl)c1)N1CCN(c2nccc(C(F)(F)F)n2)CC1	> 50	
O=C(Cc1ccc(Cl)c(Cl)c1)N1CCN(c2nc3ccccc3o2)CC1	> 50	
O=C(Cc1ccc(Cl)c(Cl)c1)N1CCNCC1	> 50	
O=C(Cc1ccc(Cl)c(Cl)c1)N1CCN(c2ccc3nc[nH]c3c2)CC1	20	

Structure (SMILES)	EC50 (Cryptosporidium parvum [1]) [µM]	further results
Nc1nc2cc(N3CCN(C(=O)Cc4ccc(Cl)c(Cl)c4)CC3)ccc2s1	16	
Cc1nc2cc(N3CCN(C(=O)Cc4ccc(Cl)c(Cl)c4)CC3)ccc2s1	14	
O=C(Cc1ccc(Cl)c(Cl)c1)N1CCN(c2ccc3nc(C(=O)N4CCOCC4)cn3n2)CC1	> 50	
O=C(Nc1ccc(Cl)c(Cl)c1)N1CCN(c2nc3ccccc3[nH]2)CC1	17	
Cc1nnc2ccc(N3CCN(C(=O)Cc4ccc(Cl)c(Cl)c4)CC3)nn12	30	
CNc1nccc(N2CCN(C(=O)Nc3ccc(Cl)c(Cl)c3)CC2)n1	> 25	
O=C(Cc1ccc(Cl)c(Cl)c1)N1CCN(c2cc3ccncc3cn2)CC1	50	
O=C(Cc1ccc(Cl)c(Cl)c1)N1CCN(c2ncccn2)CC1	> 50	
O=C(Nc1ccc(Cl)c(Cl)c1)N1CCN(c2ccc3nnc(C(F)(F)F)n3n2)CC1	11	
Nc1nnc2ccc(N3CCN(C(=O)Cc4ccc(Cl)c(Cl)c4)CC3)nn12	65	
Cc1cc2nncn2nc1N1CCN(C(=O)Nc2ccc(Cl)c(Cl)c2)CC1	25	
O=C(Nc1ccc(Cl)c(Cl)c1)N1CCN(c2ccc3nccn3n2)CC1	16	pKa [4]: 6.4; Activity [5]: 77%
Cc1cc(N2CCN(C(=O)Nc3ccc(Cl)c(Cl)c3)CC2)nn2cnnc12	24	
O=C(Cc1ccc(Cl)c(Cl)c1)N1CCN(c2ccc3ncccc3n2)CC1	38	
O=C(Cc1ccc(Cl)c(Cl)c1)N1CCN(c2ccccc2)CC1	42	pKa [4]: 3; Activity [5]: 2%
Cc1nnc2ccc(N3CCN(C(=O)Nc4ccc(Cl)c(Cl)c4)CC3)nn12	26	
O=C(Cc1ccc(Cl)c(Cl)c1)N1CCN(c2ccc3nonc3c2)CC1	24	
Cc1cc(N2CCN(C(=O)Cc3ccc(Cl)c(Cl)c3)CC2)nn2cnnc12	61	
O=C(Cc1ccc(Cl)c(Cl)c1)N1CCN(c2ccc3cc[nH]c3n2)CC1	30	
O=C(Nc1nc2nc(N3CCN(C(=O)Cc4ccc(Cl)c(Cl)c4)CC3)ccc2s1)c1ccccc1	2.9	pKa [4]: 7.7; Activity [5]: 47%
O=C(Cc1ccc(Cl)c(Cl)c1)N1CCN(c2ccc3ccccc3n2)CC1	46	
O=C(Cc1ccc(Cl)c(Cl)c1)N1CCN(c2ccc3c(cnn3Cc3ccccc3)n2)CC1	45	
